In data set [1] the test system is MCF7. Kind of data set: Estrogenic activity in human MCF7 cells assessed as cell proliferation after 7 days by WST-8 assay. The class given is functional, cell-based. An outline of the steps:
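Cells were seeded at 1.2 × 10³ per well in the same medium. Proliferation was read by WST-8 (2 h, absorbance at 450 nm). Viable cell number was plotted against log concentration and EC₅₀ taken from a sigmoidal fit.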

Data set [2] can be described thus: Dissociation constant, pKa of the compound.
Data set [3] in a line: Octanol-water partition coefficient, log P of the compound by HPLC analysis.
For data set [4], the target named is T1, Estrogen receptor (Homo sapiens) (UniProt P03372).
T1 sequence (whole entry): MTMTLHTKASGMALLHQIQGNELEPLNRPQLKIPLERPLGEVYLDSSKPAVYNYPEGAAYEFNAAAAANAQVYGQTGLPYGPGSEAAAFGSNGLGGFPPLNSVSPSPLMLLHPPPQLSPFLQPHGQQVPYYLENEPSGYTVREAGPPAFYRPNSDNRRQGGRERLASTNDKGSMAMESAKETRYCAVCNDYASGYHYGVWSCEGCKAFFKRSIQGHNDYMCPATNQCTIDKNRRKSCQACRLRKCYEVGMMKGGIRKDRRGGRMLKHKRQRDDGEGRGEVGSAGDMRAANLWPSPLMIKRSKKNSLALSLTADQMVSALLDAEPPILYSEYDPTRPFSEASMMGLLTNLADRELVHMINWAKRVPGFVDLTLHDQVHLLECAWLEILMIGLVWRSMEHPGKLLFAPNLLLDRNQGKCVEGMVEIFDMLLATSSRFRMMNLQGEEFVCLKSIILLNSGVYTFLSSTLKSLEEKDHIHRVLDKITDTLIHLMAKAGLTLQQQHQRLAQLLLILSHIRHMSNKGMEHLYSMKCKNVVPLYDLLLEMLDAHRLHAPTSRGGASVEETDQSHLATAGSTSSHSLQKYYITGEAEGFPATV
Kind of data set: Displacement of [3H]estradiol from human recombinant ER at 10^-8 to 10^-7 M after 14 to 18 hrs by scintillation counting analysis. The following applies: in the assay text read “10^-8 to 10^-4 M” for “10^-8 to 10^-7 M”. An outline of the steps:
(§1)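 Recombinant human ER was diluted in binding buffer (50 mM Tris pH 7.5, 10% glycerol, 0.1 mM BHA, 10 mM mercaptoethanol, 0.5% yeast extract) to 2–4 nM. It was incubated refrigerated for 14–18 h with 10⁻⁸ M [³H]estradiol final and 10⁻⁴–10⁻⁸ M competitor in DMSO. Bound ligand was captured on hydroxylapatite for 15 min at 0 °C, washed three times with Tris pH 7.3, and counted by scintillation. Run in duplicate.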

Data set [5] has as its target T1, Estrogen receptor (Homo sapiens). In words: (§2) Agonist activity at ER in human T47D-Kbluc cells at 10^-14 to 10^-7 M after 24 hrs by luciferase reporter gene assay. In kind it is cell-based. The gist of the method: (§3)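 After 24 h at 37 °C, compounds were added at 10⁻¹⁴ to 10⁻⁷ M final in 0.1% DMSO final. After a further 24 h, Steady-Glo was added and luminescence read after 5 min.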

Data set [6] has as its system MCF7. In words: Estrogenic activity in human MCF7 cells assessed as cell proliferation at 10^-12 M to 10^-6 M after 7 days by WST-8 assay relative to estradiol. In kind it is functional.
Data set [7] deals with T1, Estrogen receptor (Homo sapiens). Kind of data set: (§4) Displacement of [3H]estradiol from human recombinant ER after 14 to 18 hrs by scintillation counting analysis. An outline of the steps:
as §1

The target of data set [8] is Estrogen receptor (Homo sapiens) (UniProt P03372). Described as §4. The gist of the method:
as §1
This is another data set of the same source.

Data set [9] has the same target. The description is as §2. The class given is cell-based. The gist of the method:
as §3
This is another data set of the same source.

Activity calls are given as the source filed them. The rule behind the calls is not given here.

On to 4-Trimethylgermylphenol, for which the concentration for a half-maximal effect (EC50) in the data set with MCF7 [1] (mcf7) worked out at 100 nM. Also, the pKa in data set [2] is recorded as 10.2. Besides, in [3], the logP came out at 4.11.

On to `CCC(CC)(CC)c1ccc(O)cc1`, for which, in data set [4], the inhibition entry was “Active”. In addition, in the data set with MCF7 [1] (Homo sapiens, MCF7, 168 h), the EC50 worked out at 23 nM. Further, in [5], the outcome was Active. The same compound registered a log partition coefficient (logP) in data set [3] of 5.03.

Turning to `Oc1ccc(C(c2ccccc2)(c2ccccc2)c2ccccc2)cc1`, in the data set on MCF7 [6] (MCF7, 168 h), the Emax is 16%. In [3], this compound yielded a logP of 6.25.

As to `CC(C)(C)c1ccc(O)cc1`, in the data set on MCF7 [1] (Homo sapiens, MCF7, 168 h), the EC50 was 870 nM.

With `CC[Si](C)(C)c1ccc(O)cc1`, the EC50 in the data set on MCF7 [1] (Homo sapiens, MCF7, 168 h) came out at 41 nM. Moreover, the logP in data set [3] came to 4.64.

Turning to `CC(C)(c1ccccc1)c1ccc(O)cc1`, the EC50 with MCF7 [1] (Homo sapiens, MCF7, 168 h) was 38 nM. The compound further returned a logP in data set [3] of 4.31.

The compound “4-Triphenylgermylphenol [listing 1 of 2 here]” registered a log partition coefficient (logP) in data set [3] of 6.97.

Consider `Oc1ccc([Si](c2ccccc2)(c2ccccc2)c2ccccc2)cc1`, for which the Emax in the data set with MCF7 [6] (MCF7, 168 h) is 29%. The same compound gave a log partition coefficient (logP) in data set [3] of 6.83.

As to `CC[Si](CC)(CC)c1ccc(O)cc1`, in the data set with MCF7 [1] (Homo sapiens, MCF7, 168 h), the half-maximal effective concentration (EC50) was 3.4 nM. For the same compound, the inhibition result in data set [7] is “Dose-dependent effect”. Besides, in [5], the result was Active. In data set [3], this compound gave a logP of 5.69.

Consider `C[Si](C)(C)c1ccc(O)cc1`, for which the EC50 with MCF7 [1] (Homo sapiens, MCF7, 168 h) amounted to 63 nM. Moreover, in data set [2], the pKa worked out at 10.1. The lipophilicity (logP) in data set [3] is 4.12.

Consider “4-Triethylgermylphenol [listing 1 of 2 here]”, for which the EC50 with MCF7 [1] (mcf7) worked out at 2.1 nM. The compound further showed a logP in data set [3] of 5.71.

As to “4-Triethylgermylphenol [listing 2 of 2 here]”, in data set [8], the inhibition entry is “Dose-dependent effect”. Besides, the result in [9] was Active.

Regarding “4-Triphenylgermylphenol [listing 2 of 2 here]”, the Emax in the data set on MCF7 [6] was determined as 47%.

`C[Si](C)(c1ccccc1)c1ccc(O)cc1`: the EC50 in the data set with MCF7 [1] (Homo sapiens, MCF7, 168 h) worked out at 16 nM. This compound registered a log partition coefficient (logP) in [3] of 4.91.

Regarding `CCC(C)(C)c1ccc(O)cc1`, the concentration giving a half-maximal response (EC50) with MCF7 [1] (Homo sapiens, MCF7, 168 h) amounted to 190 nM. In data set [3], the log partition coefficient (logP) came to 4.04.

(Values after ChEMBL document CHEMBL2311335, “Increased hydrophobicity and estrogenic activity of simple phenols with silicon and germanium-containing substituents” (J Med Chem, 2013).)
